Test results as given in ChEMBL document CHEMBL5055628, “Anticancer properties of indole derivatives as IsoCombretastatin A-4 analogues” (Eur J Med Chem, 2021).
The source made the active and inactive calls. No cut-off for these calls is given here.

Key:
HCT-116 = assay: Cytotoxicity against human HCT-116 cells assessed as inhibition of cell growth measured after 72 hrs by CellTiter-Glo reagent based luminescence assay; type: functional; settings: HCT-116, 72 h
In short: (§1)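 Cells (HCT-116 in McCoy's 5A; U87-MG in DMEM 4.5 g/L glucose; all with 10% serum, 1% glutamine, 37 °C, 5% CO2) seeded at 3 × 10³/well, treated after 24 h with 10 final concentrations by serial dilution; vehicle controls. After 72 h, CellTiter-Glo luminescence; IC50 from four- or five-parameter logistic fit, triplicate, mean of three experiments.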

[1] = Drug metabolism in rat liver microsomes assessed as N-demethylated metabolite formation measured after 96 hrs by ESI-HRMS assay; type: ADME, Microsome
In short: (§2)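 Compound at 100 μM final incubated at 37 °C with rat or human liver microsomes (1 mg/mL protein, 10 mM buffer pH 7.4) plus NADPH-generating system (0.6 mM NADPNa4, 6.4 mM glucose-6-phosphate, 2 U/mL G6PDH). After 96 h, ethyl acetate extraction and HPLC-MS/MS (positive ESI, m/z 150–450, collision-induced dissociation) to identify metabolites.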

[2] = Drug metabolism in rat liver microsomes assessed as hydroxylated metabolite formation measured after 96 hrs by ESI-HRMS assay; type: ADME, Microsome; in short: as §2
[3] = Drug metabolism in human liver microsomes assessed as N-demethylated metabolite formation measured after 96 hrs by ESI-HRMS assay; type: ADME, Microsome; in short: as §2
[4] = Drug metabolism in human liver microsomes assessed as hydroxylated metabolite formation measured after 96 hrs by ESI-HRMS assay; type: ADME, Microsome; in short: as §2
[5] = Metabolic stability in rat liver microsomes assessed as half life measured after 96 hrs by HPLC-MS/MS analysis; type: ADME, Microsome
In short: (§3)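 Compound (100 μM final) incubated at 37 °C with rat or human liver microsomes (1 mg/mL protein, pH 7.4) and NADPH-generating system; triplicate aliquots at 0–144 h quenched with isoCA-4 internal standard and ethyl acetate, quantified by HPLC-MS/MS against calibration curves.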

[6] = Metabolic stability in human liver microsomes assessed as half life measured after 96 hrs by HPLC-MS/MS analysis; type: ADME, Microsome; in short: as §3
[7] = Inhibition of porcine brain tubulin polymerization incubated for 30 mins followed by cooling on ice for 10 mins and measured by UV spectrometer assay; type: tissue-based, Sus scrofa
In short: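 Porcine brain tubulin (Shelanski isolation) in 0.1 M MES, 1.5 mM GTP, 1 mM EGTA, 1 mM β-ME, 1 mM MgCl2, pH 6.7, diluted to 1.5 mg/mL; ligand or DMSO 30 min at 20 °C, 10 min on ice. Assembly by 450 nm turbidity on 4→37 °C shift, plateau minus baseline vs no-ligand control (100%); IC50 from mono-exponential fit of ligand:tubulin ratio, three independent experiments.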

U-87 MG = assay: Cytotoxicity against human U-87 MG cells assessed as inhibition of cell growth measured after 72 hrs by CellTiter-Glo reagent based luminescence assay; type: functional, U-87MG ATCC; in short: as §1
A549 = assay: Cytotoxicity against human A549 cells assessed as inhibition of cell growth measured after 72 hrs by CellTiter-Glo reagent based luminescence assay; type: functional; settings: A549, 72 h
In short: (§4)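 Cells seeded at 3 × 10³/well and grown 24 h. A549, MDA-MB231, K562 and K562R (doxorubicin-resistant) were in RPMI 1640; MiaPaCa2 and HT29 in DMEM (4.5 g/L glucose); all media had 10% FCS and 1% glutamine, at 37 °C and 5% CO₂. Cells got 10 final concentrations by serial dilution, with vehicle controls, for 72 h. CellTiter-Glo luminescence was read after 15 min. Triplicate runs; IC50 from four- or five-parameter logistic fits.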

MDA-MB-231 = assay: Cytotoxicity against human MDA-MB-231 cells assessed as inhibition of cell growth measured after 72 hrs by CellTiter-Glo reagent based luminescence assay; type: functional; settings: MDA-MB-231, 72 h; in short: as §4
MIA PaCa-2 = assay: Cytotoxicity against human MIA PaCa-2 cells assessed as inhibition of cell growth measured after 72 hrs by CellTiter-Glo reagent based luminescence assay; type: functional; settings: MIA PaCa-2, 72 h; in short: as §4
HT-1080 = assay: Cytotoxicity against human HT-1080 cells assessed as inhibition of cell growth measured after 72 hrs by CellTiter-Glo reagent based luminescence assay; type: functional; settings: HT-1080, 72 h
K562 [8] = assay: Cytotoxicity against human K562 cells assessed as inhibition of cell growth measured after 72 hrs by CellTiter-Glo reagent based luminescence assay; type: functional; settings: K562, 72 h; in short: as §4
K-562R [9] = assay: Cytotoxicity against human K-562R cells assessed as inhibition of cell growth measured after 72 hrs by CellTiter-Glo reagent based luminescence assay; type: functional; in short: as §4
HT-29 = assay: Cytotoxicity against human HT-29 cells assessed as inhibition of cell growth measured after 72 hrs by CellTiter-Glo reagent based luminescence assay; type: functional; settings: HT-29, 72 h; in short: as §4
K562 [10] = assay: Cell cycle arrest in human K562 cells assessed as accumulation of cells in G2/M phase at 0.5 nM measured after 24 hrs by PI staining based flowcytometry; type: functional
In short: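 Exponentially growing K562 cells exposed to compound (0.5 and 1 nM) or DMSO alone for 24 h. DNA content stained with propidium iodide and cell-cycle distribution read by flow cytometry.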

K562 [11] = assay: Induction of mitochondrial dysfunction in human K562 cells assessed as green monomer formation at 0.5 nM measured after 48 hrs by JC-1 staining based flow cytometry (reference value: 1.3%); type: functional
K562 [12] = assay: Induction of mitochondrial dysfunction in human K562 cells assessed as red aggregate formation at 0.5 nM measured after 48 hrs by JC-1 staining based flow cytometry (reference value: 98.3%); type: functional
K562 [13] = assay: Induction of mitochondrial dysfunction in human K562 cells assessed as green monomer formation at 1 nM measured after 48 hrs by JC-1 staining based flow cytometry (reference value: 1.3%); type: functional
K562 [14] = assay: Induction of mitochondrial dysfunction in human K562 cells assessed as red aggregate formation at 1 nM measured after 48 hrs by JC-1 staining based flow cytometry (reference value: 98.3%); type: functional
K562 [15] = assay: Induction of mitochondrial dysfunction in human K562 cells assessed as green monomer formation at 5 nM measured after 48 hrs by JC-1 staining based flow cytometry (reference value: 1.3%); type: functional
K562 [16] = assay: Induction of mitochondrial dysfunction in human K562 cells assessed as red aggregate formation at 5 nM measured after 48 hrs by JC-1 staining based flow cytometry (reference value: 98.3%); type: functional
K562 [17] = assay: Induction of mitochondrial dysfunction in human K562 cells assessed as green monomer formation at 10 nM measured after 48 hrs by JC-1 staining based flow cytometry (reference value: 1.3%); type: functional
K562 [18] = assay: Induction of mitochondrial dysfunction in human K562 cells assessed as red aggregate formation at 10 nM measured after 48 hrs by JC-1 staining based flow cytometry (reference value: 98.3%); type: functional
K562 [19] = assay: Induction of mitochondrial dysfunction in human K562 cells assessed as green monomer formation at 50 nM measured after 48 hrs by JC-1 staining based flow cytometry (reference value: 1.3%); type: functional
K562 [20] = assay: Induction of mitochondrial dysfunction in human K562 cells assessed as red aggregate formation at 50 nM measured after 48 hrs by JC-1 staining based flow cytometry (reference value: 98.3%); type: functional
K562 [21] = assay: Anticlonogenic activity against human K562 cells assessed as reduction in number of cell colonies at 0.05 to 10 nM measured after 10 days by MTT reagent based colony formation assay; type: functional; settings: dose 0.05-10 nM, time 10.0 day
In short: (§5)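 10^3 K562 cells (RPMI 1640, 10% FBS) or imatinib-resistant K562IR cells (RPMI 1640 with 25 mM HEPES, 10% FCS; kept in 1 μM imatinib, washed three times before use) grown 10 days in semisolid methylcellulose medium with 10% FBS, with or without compound. Colonies stained with 1 mg/mL MTT and image-analysed; three independent experiments, mean ± SD, two-way ANOVA with Tukey test.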

K562 [22] = assay: Anticlonogenic activity against human K562 cells assessed as reduction in total surface area of cell colonies at 0.05 to 10 nM measured after 10 days by MTT reagent based colony formation assay; type: functional; settings: dose 0.05-10 nM, time 10.0 day; in short: as §5
K562 [23] = assay: Anticlonogenic activity against human K562 cells assessed as reduction in average size of cell colonies at 0.05 to 10 nM measured after 10 days by MTT reagent based colony formation assay; type: functional; settings: dose 0.05-10 nM, time 10.0 day; in short: as §5
K-562R [24] = assay: Anticlonogenic activity against imatinib-resistant human K-562R cells assessed as reduction in number of cell colonies at 0.01 to 10 nM measured after 10 days by MTT reagent based colony formation assay; type: functional; settings: dose 0.01-10 nM, time 10.0 day; in short: as §5
K-562R [25] = assay: Anticlonogenic activity against imatinib-resistant human K-562R cells assessed as reduction of total surface of cell colonies at 0.01 to 10 nM measured after 10 days by MTT reagent based colony formation assay; type: functional; settings: dose 0.01-10 nM, time 10.0 day; in short: as §5
K-562R [26] = assay: Anticlonogenic activity against imatinib-resistant human K-562R cells assessed as reduction of average size of cell colonies at 0.01 to 10 nM measured after 10 days by MTT reagent based colony formation assay; type: functional; settings: dose 0.01-10 nM, time 10.0 day; in short: as §5

`COc1cc2nc(Cl)nc(N(C)c3ccc4c(c3)cc3n4CCOC3)c2cc1OC` gave an IC50 (HCT-116) of 361 nM.

In the case of `C=C(c1ccc2c(c1)cc1n2CC=CC1)c1cc(C)nc2ccccc12`, the IC50 (HCT-116) is reported as 25.7 nM.

In the case of `COc1cc(N(C)c2ccc3c(c2)cc2n3CC=CC2)cc(OC)c1OC`, the IC50 (HCT-116) is reported as 959 nM.

With `C=C(c1ccc2c(c1)cc(CO)n2CC)c1cc(C)nc2ccccc12` the IC50 (HCT-116) was 1.47 nM.

For `C=C(c1cc(OC)c(OC)c(OC)c1)c1ccc2c(c1)cc(CO)n2C`, the IC50 (HCT-116) was 2.12 nM.

For `Cc1cc(N(C)c2ccc3c(c2)cc2n3CCOC2)c2ccccc2n1`, the IC50 (HCT-116) was 3.22 nM.

Molecule `C=C(c1ccc2c(c1)cc(CO)n2C)c1cc(C)nc2ccccc12` has an IC50 (HCT-116) of 1.25 nM.

With `CCn1c(CO)cc2cc(N(C)c3nc(C)nc4ccccc34)ccc21` the IC50 (HCT-116) was 0.08 nM, the Drug metabolism [1] was “Metabolite_Detected” and the Drug metabolism [2] was “Metabolite_Detected”. The Drug metabolism [3] was “Metabolite_Detected”, the Drug metabolism [4] was “Metabolite_Detected” and the half-life [5] was 140 h. The half-life [6] was 145 h, the IC50 [7] was 1900 nM and the IC50 (U-87 MG) was 0.51 nM. The IC50 (A549) was 0.7 nM, the IC50 (MDA-MB-231) was 0.25 nM and the IC50 (MIA PaCa-2) was 0.09 nM. The IC50 (HT-1080) was 0.08 nM, the IC50 (K562 [8]) was 0.26 nM and the IC50 (K-562R [9]) was 0.1 nM. For the same molecule, the IC50 (HT-29) was 0.84 nM, the Activity (K562 [10]) was “Active” and the Activity (K562 [11]) was 21.3%. The Activity (K562 [12]) was 77.6%, the Activity (K562 [13]) was 22.3% and the Activity (K562 [14]) was 76.9%. For the same molecule, the Activity (K562 [15]) was 23.1%, the Activity (K562 [16]) was 75.8% and the Activity (K562 [17]) was 31.2%. The Activity (K562 [18]) was 68.1%, the Activity (K562 [19]) was 39.2% and the Activity (K562 [20]) was 60%. For the same molecule, the Activity (K562 [21]) was “Active”, the Activity (K562 [22]) was “Active” and the Activity (K562 [23]) was “Active”. For the same molecule, the Activity (K-562R [24]) was “Active”, the Activity (K-562R [25]) was “Active” and the Activity (K-562R [26]) was “Active”.

With `COCOCc1cc2cc(N(C)c3cc(C)nc4ccccc34)ccc2n1C` the IC50 (HCT-116) was 44.3 nM.

`C=C(c1cc(OC)c(OC)c(OC)c1)c1ccc2c(c1)cc(COC)n2C` showed an IC50 (HCT-116) of 72.4 nM.

With `COc1cc(N(C)c2ccc3c(c2)cc2n3CCOC2)cc(OC)c1OC` the IC50 (HCT-116) was 29.2 nM.

With `Cc1cc(N(C)c2ccc3c(c2)cc2n3CC=CC2)c2ccccc2n1` the IC50 (HCT-116) was 5.2 nM.

`COCc1cc2cc(N(C)c3cc(OC)c(OC)c(OC)c3)ccc2n1C` showed an IC50 (HCT-116) of 47.5 nM.
